Shown are actives, neighbours in structure and some others; about 3.5% of the full set was active somewhere.
MrgX1 antagonist = blocks BAM8-22 activation of human MrgX1 receptor | Q96LB2 | MRGX1-HEK293 calcium flux, Fluo-4, BAM8-22 antagonism; stronger effect = lower value | B-score at 10 µM | 1.3% of 310,000 active | AID 588676;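 active means calcium-response B-score plate-corrected more than 3 library SD below zero, starting fluorescence within 5 deviations, no agonist response on first addition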;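 further: peak minus trough fluorescence over baseline after final BAM8-22 challenge near maximal dose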
Target sequence (Q96LB2 whole entry, looked up): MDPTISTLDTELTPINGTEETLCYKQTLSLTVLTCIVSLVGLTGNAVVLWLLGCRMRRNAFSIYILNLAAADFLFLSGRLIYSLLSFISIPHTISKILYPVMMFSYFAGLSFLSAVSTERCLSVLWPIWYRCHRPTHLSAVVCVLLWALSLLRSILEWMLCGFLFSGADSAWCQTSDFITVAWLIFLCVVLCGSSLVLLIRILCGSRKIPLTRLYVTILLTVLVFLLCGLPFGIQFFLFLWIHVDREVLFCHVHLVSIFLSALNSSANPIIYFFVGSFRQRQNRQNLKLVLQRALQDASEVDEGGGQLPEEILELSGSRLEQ
RGS4 pot = potentiators or activators of RGS4. HEK293 M3R/inducible RGS4, carbachol calcium flux Fluo4; stronger effect = lower value. B-score at 10 µM. 0.92% of 310,000 active;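 active means B-score of the integrated calcium signal more than 4 SD below the library mean, with starting fluorescence not abnormally high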;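 further: negative B-score means reduced calcium response which marks RGS4 activation or potentiation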
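Material: M3R-expressing HEK293 line, RGS4 induced by doxycycline | Schedule: Overnight RGS4 induction, 30 min dye load 37 °C, 20 min compound RT | Measured by: Fluo4 fluorescence kinetic imaging of calcium | Read-out: Integrated calcium ratio converted to B score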
MrgX1 agonist = human MrgX1 receptor agonism, primary screen | Q96LB2 | MrgX1-HEK293 cells, Fluo-4 calcium fluorescence, agonist mode; stronger effect = higher value | B-score at 10 µM | 0.44% of 310,000 active;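 active means calcium response B-score plate-corrected fluorescence ratio at least 3 library SD, with starting fluorescence B-score inside 5 SD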
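System: HEK293 cells stably expressing human MrgX1 receptor; Dosing: test compound in the initial addition of three; Schedule: overnight plating, then 30 min 37 °C plus 30 min room-temperature dye loading; Detection: kinetic calcium dye fluorescence, Fluo-4 NW; Controls: per-plate positive and negative controls for Z′ factor.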
MrgX1 PAM = human MrgX1 positive allosteric modulation, primary screen; Q96LB2; MrgX1-HEK293, Fluo-4 calcium flux, FDSS; stronger effect = higher value; B-score at 10 µM; 0.63% of 310,000 active;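 active means plate-corrected calcium response at least 3 library SD above typical, normal starting fluorescence, not activating the receptor alone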;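 further: compound read alongside a low EC10 to EC30 dose of BAM8-22 agonist; peak minus trough fluorescence over baseline measured at the second addition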
RGS4 inh = inhibitors of human RGS4; 0.45% of 310,000 active; AID 463165; P49798; HEK293 M3R/RGS4 inducible, Fluo-4 calcium flux; stronger effect = higher value; triggered by carbachol at its EC20; B-score at 10 µM;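 active means B-score, a plate-corrected calcium signal, over three deviations above library mean, with baseline fluorescence within five deviations of library mean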;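 further: RGS4 expression induced by doxycycline in cells with stable M3 receptor; B-score is computed from the integrated fluorescence ratio over baseline after carbachol; higher B-score means a larger calcium signal and so more RGS4 inhibition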
Target sequence (P49798 whole entry, looked up): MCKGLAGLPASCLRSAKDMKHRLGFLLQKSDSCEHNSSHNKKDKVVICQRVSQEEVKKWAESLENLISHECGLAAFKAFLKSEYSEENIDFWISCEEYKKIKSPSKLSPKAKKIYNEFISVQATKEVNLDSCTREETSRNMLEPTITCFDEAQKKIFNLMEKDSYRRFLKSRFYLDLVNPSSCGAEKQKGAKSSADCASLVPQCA
RGS4 activ val = confirmation of RGS4 activators | shares compounds with RGS4 pot | HEK293 M3R/RGS4 inducible, carbachol calcium flux Fluo4 | inhibition, % at 10 µM | 89% of 1,100 active | AID 602282;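 active means inhibition above 3 SD of the buffer control wells, cut at about 41% in these data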;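 further: signal is the integrated peak-minus-minimum Fluo4 fluorescence over baseline ratio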
RGS4 act ctr = counter-screen for RGS4 activators: effect in non-induced cells | shares compounds with RGS4 pot | HEK293 M3R non-induced RGS4, Fluo4 calcium flux; after carbachol challenge at its EC90 | inhibition, % at 10 µM | 82% of 1,100 active | AID 602283;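 active means inhibition exceeding 3 SD of buffer-only control wells, cut at about 26% in these data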;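 further: percent drop in integrated peak-minus-baseline over baseline Fluo4 ratio after carbachol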
RGS4 inh valid = validation of RGS4 inhibitors; 65% of 1,700 active; AID 492999; calcium response, % at 10 µM; shares compounds with RGS4 inh; HEK293 M3R/RGS4, carbachol calcium Fluo-4 fluorescence; carbachol added at its EC20; 0 = buffer wells, 100 = carbachol control;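 active means duplicate-averaged calcium response above the buffer-only control mean plus 5 SD of those controls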;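 further: integrated fluorescence ratio F max minus min over baseline F0; higher response in RGS4-induced cells means RGS4 inhibition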
M3R Ca ctr = non-induced cell nonspecific activity of RGS4 inhibitors; shares compounds with RGS4 inh; HEK293 M3R non-induced, carbachol calcium Fluo-4; submaximal (EC20) carbachol stimulus; buffer wells 0%, carbachol control wells 100%; activity (percent), % at 10 µM; 20% of 1,900 active; AID 493000; call rule not given here;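 further: RGS4 induction absent so cells express M3R without RGS4; higher means more calcium signal and flags a non-specific hit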
RGS4 inh ctr2 = signal in non-induced cells without carbachol, RGS4 inhibitor counter-screen | shares compounds with RGS4 inh | HEK293 M3R/RGS4 non-induced, Fluo-4 calcium, no carbachol; normalised: buffer wells 0%, carbachol wells 100% | calcium response (agonist-mode artifact), % at 10 µM | 22% of 1,900 active | AID 493001;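 active means duplicate-averaged calcium rise in uninduced cells above buffer wells' mean plus 5 SD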
MrgX1 antag conf = reconfirmed antagonist of human MrgX1 receptor signaling; shares compounds with MrgX1 antagonist; MrgX1-HEK293, BAM8-22 calcium flux, Fluo-4; stronger effect = lower value; remaining BAM8-22 calcium response % of control (stronger effect = lower value), % at 10 µM; 19% of 2,300 active; AID 602420;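 active means remaining agonist calcium response no higher than 100% minus 3 SD of agonist-only control wells, with starting fluorescence near control levels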;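 further: agonist BAM8-22 given at a near maximal EC90 to ECmax level; peak minus minimum fluorescence divided by baseline after agonist addition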
HEK293 Ca flux = activity in parental HEK293 cells lacking MrgX1; shares compounds with MrgX1 antagonist; Fluo-4 calcium fluorescence, FDSS; fluorescence ratio F(max-min)/F0 at 10 µM; 2% of 4,000 active; AID 624111;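 active means duplicate-averaged calcium fluorescence ratio at least three times the standard deviation of buffer wells, a nonspecific response in parental cells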
HEK293 Ca counter = counter-screen for MrgX1 allosteric activators: effect in parental HEK293 cells; shares compounds with MrgX1 antagonist; parental HEK293 calcium flux, Fluo-4 fluorescence ratio; stronger effect = higher value; fluorescence ratio F(max-min)/F0 at 10 µM; 0.4% of 4,000 active; AID 624114;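 active means calcium fluorescence ratio, averaged over duplicates, at least 3 SD of the buffer-well ratio, meaning a nonspecific response in receptor-free cells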;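 further: untransfected parental HEK293 lacking MrgX1 used as counterscreen for MrgX1 allosteric activators; fluorescence change taken during the second addition on a kinetic imager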
HEK293 Ca cntr2 = counter-screen for MrgX1 activators: effect in parental HEK293 cells; shares compounds with MrgX1 antagonist; Fluo-4 calcium fluorescence (FDSS); stronger effect = higher value; fluorescence ratio F(max-min)/F0 at 10 µM; 8.7% of 4,000 active;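 active means calcium fluorescence ratio at least three times the spread of buffer wells, meaning a non-specific response in parental cells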
Of the large screens only hits and unclear results are named; the others gave an inactive call (follow-up assays come after a bar, where shown).

O=C1NC(=O)C(=Cc2ccc(-c3ccc(F)cc3O)o2)C(=O)N1	RGS4 inh 40 | RGS4 inh valid 74% | M3R Ca ctr 32% | RGS4 inh ctr2 10%
CCN(CC)C(=O)Cn1cc(/C=C2\C(=O)NC(=O)N(c3ccccc3F)C2=O)c2ccccc21	MrgX1 agonist 27, RGS4 inh 6.6 | RGS4 inh valid 38% | M3R Ca ctr inactive | RGS4 inh ctr2 430%
O=C(c1ccc(-c2ccccc2)cc1)C1CCCN(Cc2ccn[nH]2)C1 (stereo unspecified)	none
O=[N+]([O-])c1cc(-c2ccc([As](=O)(O)O)cc2)ccc1[As](=O)(O)O	none
CNc1cc(Cl)c2nonc2c1[N+](=O)[O-]	RGS4 inh 17 (no result: MrgX1 antagonist, MrgX1 agonist, MrgX1 PAM) | RGS4 inh valid 54% | M3R Ca ctr inactive | RGS4 inh ctr2 inactive
CCCC(CCC)C(=O)OC[N+](C)(C)CCOC(=O)C(O)(c1ccccc1)C1CCCC1 (stereo unspecified)	none
Cc1nn(CC(C)C)c(Cl)c1C(=O)NC1CCC(C)CC1 (stereo unspecified)	none
O=C1NC(=O)C(=Cc2ccc(Sc3ccccc3)o2)C(=O)N1	RGS4 inh 9.9 | RGS4 inh valid 5.0% | M3R Ca ctr inactive | RGS4 inh ctr2 29%
O=C(O)C(O)(c1ccccc1)C1CCCCC1 (stereo unspecified)	none
CCOc1cc2c(cc1OCC)-n1cccc1C(c1cccc([N+](=O)[O-])c1)NC2 (stereo unspecified)	none
O=C1/C(=C\c2ccc(Cl)cc2Cl)N2CCC1CC2	RGS4 inh 7.7 | RGS4 inh valid 6.5% | M3R Ca ctr inactive | RGS4 inh ctr2 inactive
CCc1cc2c(s1)NC(=O)CN=C2c1cccs1	RGS4 inh 6 | RGS4 inh valid 24% | M3R Ca ctr 31% | RGS4 inh ctr2 inactive
CCN(CC)CC(O)c1ccc(C2CCCC2)cc1 (stereo unspecified)	none
O=C(c1ccc(Cl)cc1)C1CCCN(Cc2ccc3c(c2)OCCO3)C1 (stereo unspecified)	RGS4 pot -8.7 | RGS4 activ val 91 | RGS4 act ctr 41
O=C1NC(=S)N(c2ccccc2F)C(=O)/C1=C\c1cccs1	RGS4 inh 9.5 | RGS4 inh valid 34% | M3R Ca ctr inactive | RGS4 inh ctr2 inactive
CN1CCc2cc3c(c4c2C1Cc1ccccc1-4)OCO3 (stereo unspecified)	MrgX1 antagonist -6.6, RGS4 pot -7.8 | RGS4 activ val inactive | RGS4 act ctr inactive | MrgX1 antag conf inactive | HEK293 Ca flux inactive | HEK293 Ca counter inactive | HEK293 Ca cntr2 inactive
O=C1NC(=S)NC(=O)C1=Cc1ccc(Br)s1	RGS4 inh 22 | RGS4 inh valid 78% | M3R Ca ctr inactive | RGS4 inh ctr2 18%
O=C(c1cccc(Cl)c1)C1CCCN(Cc2cccc3cnccc23)C1 (stereo unspecified)	RGS4 pot -7.6 | RGS4 activ val 52 | RGS4 act ctr 84
C=CCN1C(=O)/C(=C\c2ccc(N3CCOCC3)o2)C(=O)NC1=S	none
CN(CC1COc2ccccc2O1)c1nc(-c2cccnc2)nc2ccccc12 (stereo unspecified)	RGS4 pot -10 | RGS4 activ val 90 | RGS4 act ctr 93
N[C@@H](Cc1cc(Br)c(O)c(Br)c1)C(=O)O	RGS4 inh 6.7 | RGS4 inh valid 12% | M3R Ca ctr inactive | RGS4 inh ctr2 inactive
CCCCn1c(O)c(/C=N/NC(=O)c2ccncc2)c(=O)[nH]c1=O	none
CC/C(=N\N1CCCCC1)c1c(O)[nH]c(=O)[nH]c1=O	RGS4 inh 4.7 | RGS4 inh valid 8.5% | M3R Ca ctr inactive | RGS4 inh ctr2 inactive
CN1CCCN(C(=O)COc2ccccc2Br)CC1	none
COc1ccc(OC)c(N2C(=O)NC(=O)/C(=C\c3ccc([N+](=O)[O-])s3)C2=O)c1	RGS4 inh 8 | RGS4 inh valid 18% | M3R Ca ctr inactive | RGS4 inh ctr2 inactive
CN1C(=O)/C(=C/C=C/c2ccco2)C(=O)NC1=S	none
O=C(CN1CCCCC1)c1ccc(F)cc1	none
O=C1NC(=O)C(=Cc2ccc(-c3ccc(Cl)cc3)o2)C(=O)N1	RGS4 inh 14 | RGS4 inh valid 16% | M3R Ca ctr inactive | RGS4 inh ctr2 8.5%
O=C1NC(=O)C(=Cc2ccc(-c3ccc(S(=O)(=O)N4CCOCC4)cc3)o2)C(=O)N1	none
CN1C(=O)NC(=O)/C(=C\C=C\c2ccccc2[N+](=O)[O-])C1=O	RGS4 inh 6.6 | RGS4 inh valid 16% | M3R Ca ctr inactive | RGS4 inh ctr2 10%
CCCC(=O)N(C)C1=Nc2ccc(Cl)cc2C(c2ccccc2)=[N+]([O-])C1	none
CCOC(=O)CSc1ccc(C(=O)N2CCC3(CC2)OCCO3)cc1[N+](=O)[O-]	none
COC(=O)C1=C(c2cc3ccccc3s2)C[C@@H]2CC[C@H]1N2C(=O)NCc1ccc(F)cc1	none
CCNC(=O)C1OC(n2cnc3c(N)ncnc32)C(O)C1O (stereo unspecified)	MrgX1 agonist 30, RGS4 inh 15 | RGS4 inh valid 48% | M3R Ca ctr 72% | RGS4 inh ctr2 inactive
